Here are results for two compounds from PubChem BioAssay AID463177 (The Scripps Research Institute Molecular Screening Center, 2010).

The source made the active and inactive calls.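 How the source made its calls: active means apoptotic subG1 cells at or above 20% at some dose above 100 nM; inactive means subG1 cells below 20% at every dose.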

This assay is described as follows: apoptosis induction in parental HeLa cells, late-stage follow-up, counter-screen for Wee1 degradation inhibitor project, cell-based, FACS (AID 463177). Conditions: PI FACS subG1 fraction, 20 h; G1 fraction: G1 phase cells, at 5 µM; G2 fraction: G2 phase cells, at 5 µM; S fraction: S phase cells, at 5 µM; subG1 cells, higher = apoptosis: at 5 µM (top of the series). The method, boiled down: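 test system = parental HeLa cells | compound dosing = seven doses, top 5 µM nominal | timing = 20 h compound treatment | technique = flow cytometry of propidium iodide DNA stain with RNase A, ethanol-fixed cells | measure = Cell-cycle phase fractions (%), subG1 marking apoptosis | controls = DMSO vehicle reference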

Consider `O=[N+]([O-])c1cccc2[nH]c(CNc3nc(N4CCOCC4)nc4c3ncn4-c3ccsc3)nc12`, for which the G1 fraction amounted to 41.5%; the G2 fraction worked out at 9.18%; the S fraction came out at 22.8%; the subG1 cells, higher = apoptosis is 26.3% (active).

For the compound `c1ccc2[nH]c(CNc3nc(N4CCOCC4)nc4c3ncn4-c3ccsc3)nc2c1`, the G1 fraction was found to be 24.9%; the G2 fraction is 4.14%; the S fraction was found to be 22.5%; the subG1 cells, higher = apoptosis was 47.6% (active).
